Measured values from ChEMBL document CHEMBL1817667, “Synthesis and antimicrobial properties of some new thiazolyl coumarin derivatives” (2011).
Values after ≈ are worked out from the molar mass of the structure shown.

Columns and labels:
Assay type in all cases: functional
[1] = system: Mycobacterium tuberculosis; assay: Antibacterial activity against Mycobacterium tuberculosis H37Rv ATCC 27294 after 5 days by MTT assay; settings: H37Rv ATCC 27294, 120 h
Outline: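 Inoculum from log-phase culture in Middlebrook 7H9 with ADC, set to McFarland no. 1 (approximately 3×10^7 CFU/mL), then diluted 1:20 in 7H9-OADC. Compounds in DMSO/water, two-fold series 3.91–250 μg/mL, tested in triplicate. Isoniazid positive control, drug-free growth wells. Incubated 37 °C, 8% CO₂. MTT–Tween 80 added to a control well; once purple, added to all wells. MIC read next day.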

Haemophilus influenzae = assay: Antibacterial activity against Haemophilus influenzae ATCC 10211 after 24 hrs by MTT assay
Outline: (§1)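 Broth microdilution. Inocula were grown in Mueller-Hinton broth from subcultures on nutrient agar (37 °C, 48 h) and set to McFarland 0.5. Compounds in DMSO were diluted with water, then two-fold serially from 3.91 to 250 µg/mL. Gentamicin and tetracycline served as positive controls and DMSO as negative. Plates ran 37 °C for 24 h, then MTT (0.2 mg/mL) for 30 min. MIC was the lowest concentration preventing the yellow-to-purple change.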

Staphylococcus aureus = assay: Antibacterial activity against Staphylococcus aureus ATCC 25923 after 24 hrs by MTT assay; settings: ATCC 25923, 24 h; outline: as §1
Candida albicans = assay: Antifungal activity against Candida albicans ATCC 10231 after 24 hrs by MTT assay; settings: ATCC 10231, 24 h; outline: as §1
Streptococcus pyogenes = assay: Antibacterial activity against Streptococcus pyogenes ATCC 19615 after 24 hrs by MTT assay; settings: ATCC 19615, 24 h; outline: as §1

Compound | MIC [1] [µM] | MIC (Haemophilus influenzae; ATCC 10211, 24 h) [µM] | MIC (Staphylococcus aureus) [µM] | MIC (Candida albicans) [µM] | MIC (Streptococcus pyogenes) [µM] | MIC (Haemophilus influenzae) [µM]
O=c1oc2ccccc2cc1-c1csc(N/N=C\c2ccc(O)cc2)n1 | 344 (≈ 125 µg/mL) | 344 (≈ 125 µg/mL) | 344 (≈ 125 µg/mL) | 172 (≈ 62.5 µg/mL) | 172 (≈ 62.5 µg/mL) | 
C/C(=N/Nc1nc(-c2cc3ccccc3oc2=O)cs1)c1cc2cc(Br)ccc2oc1=O | 15 (≈ 7.63 µg/mL) | 15 (≈ 7.63 µg/mL) | 62 (≈ 31.5 µg/mL) | 31 (≈ 15.8 µg/mL) | 62 (≈ 31.5 µg/mL) | 
O=c1oc2ccccc2cc1-c1csc(N/N=C\c2c(O)ccc3ccccc23)n1 | 75 (≈ 31 µg/mL) | 151 (≈ 62.4 µg/mL) | 75 (≈ 31 µg/mL) | 151 (≈ 62.4 µg/mL) | 75 (≈ 31 µg/mL) | 
GENTAMICIN |  |  |  |  |  | 13
O=c1oc2ccccc2cc1-c1csc(NN=C(c2ccccc2)c2ccccc2)n1 | 147 (≈ 62.3 µg/mL) | 147 (≈ 62.3 µg/mL) | 295 (≈ 125 µg/mL) | 147 (≈ 62.3 µg/mL) | 295 (≈ 125 µg/mL) | 
NNC(=O)c1ccncc1 [ISONIAZID] | 1.3 (≈ 0.178 µg/mL) |  |  |  |  | 
O=c1oc2ccccc2cc1-c1csc(N/N=C\c2cccc(O)c2)n1 | 172 (≈ 62.5 µg/mL) | 172 (≈ 62.5 µg/mL) | 172 (≈ 62.5 µg/mL) | 172 (≈ 62.5 µg/mL) | 344 (≈ 125 µg/mL) | 
O=c1oc2ccccc2cc1-c1csc(N/N=C\c2ccc(O)cc2O)n1 | 329 (≈ 125 µg/mL) | 329 (≈ 125 µg/mL) | 82 (≈ 31.1 µg/mL) | 165 (≈ 62.6 µg/mL) | 329 (≈ 125 µg/mL) | 
C/C(=N/Nc1nc(-c2cc3ccccc3oc2=O)cs1)c1cc2ccc(O)cc2oc1=O | 17 (≈ 7.57 µg/mL) | 35 (≈ 15.6 µg/mL) | 17 (≈ 7.57 µg/mL) | 140 (≈ 62.4 µg/mL) | 72 (≈ 32.1 µg/mL) | 
C/C(=N\Nc1nc(-c2cc3ccccc3oc2=O)cs1)c1ccc(O)cc1 | > 663 | 331 (≈ 125 µg/mL) | 165 (≈ 62.3 µg/mL) | 331 (≈ 125 µg/mL) | 165 (≈ 62.3 µg/mL) | 
O=c1oc2ccccc2cc1-c1csc(N/N=C\c2cc(Br)ccc2O)n1 | 17 (≈ 7.52 µg/mL) | 17 (≈ 7.52 µg/mL) | 35 (≈ 15.5 µg/mL) | 35 (≈ 15.5 µg/mL) | 17 (≈ 7.52 µg/mL) | 
OC(Cn1cncn1)(Cn1cncn1)c1ccc(F)cc1F [FLUCONAZOLE] |  |  |  | 10 (≈ 3.06 µg/mL) |  | 
O=c1oc2ccccc2cc1-c1csc(N/N=C\c2ccccc2O)n1 | 43 (≈ 15.6 µg/mL) | 43 (≈ 15.6 µg/mL) | 172 (≈ 62.5 µg/mL) | 86 (≈ 31.3 µg/mL) | 344 (≈ 125 µg/mL) | 
COc1cccc(/C=N\Nc2nc(-c3cc4ccccc4oc3=O)cs2)c1O | 79 (≈ 31.1 µg/mL) | 79 (≈ 31.1 µg/mL) | 159 (≈ 62.6 µg/mL) | 79 (≈ 31.1 µg/mL) | 159 (≈ 62.6 µg/mL) | 
CN(C)[C@@H]1C(O)=C(C(N)=O)C(=O)[C@@]2(O)C(O)=C3C(=O)c4c(O)cccc4[C@@](C)(O)[C@H]3C[C@@H]12 [TETRACYCLINE] |  | 35 (≈ 15.6 µg/mL) | 70 (≈ 31.1 µg/mL) |  | 14 (≈ 6.22 µg/mL) | 
O=c1oc2ccccc2cc1-c1csc(N/N=C\c2cccc3ccccc23)n1 | 157 (≈ 62.4 µg/mL) | 314 (≈ 125 µg/mL) | 157 (≈ 62.4 µg/mL) | 157 (≈ 62.4 µg/mL) | 314 (≈ 125 µg/mL) | 
